Measured values reported in ChEMBL document CHEMBL5653631, “A Potent and Selective ULK1 Inhibitor Suppresses Autophagy and Sensitizes Cancer Cells to Nutrient Stress” (iScience, 2018).
Blank lines part the entries; values can stand above or below the compound they belong to.

Assays:
[1] = target: Serine/threonine-protein kinase 35 (Homo sapiens) (UniProt Q8TDR2); assay: Inhibition of human recombinant CLIK1 at 500 nM related to control ULK1
[2] = target: Death-associated protein kinase 3 (Homo sapiens) (UniProt O43293); assay: Inhibition of human recombinant DAPK3 at 500 nM in presence of ATP by radiometric assay relative to control
[3] = target: cAMP-dependent protein kinase catalytic subunit beta (Homo sapiens) (UniProt P22694); assay: Inhibition of human recombinant PKACbeta at 500 nM in presence of ATP by radiometric assay relative to control
[4] = target: Activin receptor type-2A (Homo sapiens) (UniProt P27037); assay: Inhibition of human recombinant ACTR2 at 500 nM related to control ULK1
[5] = target: LIM domain kinase 1 (Homo sapiens) (UniProt P53667); assay: Inhibition of human recombinant LIMK1 at 500 nM in presence of ATP by radiometric assay relative to control
[6] = target: Dual specificity protein kinase CLK1 (Homo sapiens) (UniProt P49759); assay: Inhibition of human recombinant CLK1 at 500 nM related to control ULK1
[7] = target: Fibroblast growth factor receptor 2 (Homo sapiens) (UniProt P21802); assay: Inhibition of human recombinant FGFR2 at 500 nM in presence of ATP by radiometric assay relative to control
[8] = target: [Pyruvate dehydrogenase (acetyl-transferring)] kinase isozyme 4, mitochondrial (Homo sapiens) (UniProt Q16654); assay: Inhibition of human recombinant PDHK4 at 15 nM in presence of ATP by radiometric assay relative to control
[9] = target: Proto-oncogene tyrosine-protein kinase ROS (Homo sapiens) (UniProt P08922); assay: Inhibition of human recombinant ROS at 15 nM related to control ULK1
Homo sapiens = species: Homo sapiens; assay: Inhibition of human recombinant ABL at 15 nM in presence of ATP by radiometric assay relative to control
In short: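 Panel of 327 recombinant human kinases in radiometric activity assays, each screened in duplicate at a single inhibitor concentration; percent activity remaining relative to vehicle control, percent inhibition taken as 100 minus activity remaining.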

[10] = target: Protein kinase C theta type (Homo sapiens) (UniProt Q04759); assay: Inhibition of human recombinant PKCt at 15 nM in presence of ATP by radiometric assay relative to control
[11] = target: T1, Serine/threonine-protein kinase TAO3 (Homo sapiens) (UniProt Q9H2K8); assay: Inhibition of human recombinant TAO3 at 15 nM in presence of ATP by radiometric assay relative to control
T1 sequence (whole entry): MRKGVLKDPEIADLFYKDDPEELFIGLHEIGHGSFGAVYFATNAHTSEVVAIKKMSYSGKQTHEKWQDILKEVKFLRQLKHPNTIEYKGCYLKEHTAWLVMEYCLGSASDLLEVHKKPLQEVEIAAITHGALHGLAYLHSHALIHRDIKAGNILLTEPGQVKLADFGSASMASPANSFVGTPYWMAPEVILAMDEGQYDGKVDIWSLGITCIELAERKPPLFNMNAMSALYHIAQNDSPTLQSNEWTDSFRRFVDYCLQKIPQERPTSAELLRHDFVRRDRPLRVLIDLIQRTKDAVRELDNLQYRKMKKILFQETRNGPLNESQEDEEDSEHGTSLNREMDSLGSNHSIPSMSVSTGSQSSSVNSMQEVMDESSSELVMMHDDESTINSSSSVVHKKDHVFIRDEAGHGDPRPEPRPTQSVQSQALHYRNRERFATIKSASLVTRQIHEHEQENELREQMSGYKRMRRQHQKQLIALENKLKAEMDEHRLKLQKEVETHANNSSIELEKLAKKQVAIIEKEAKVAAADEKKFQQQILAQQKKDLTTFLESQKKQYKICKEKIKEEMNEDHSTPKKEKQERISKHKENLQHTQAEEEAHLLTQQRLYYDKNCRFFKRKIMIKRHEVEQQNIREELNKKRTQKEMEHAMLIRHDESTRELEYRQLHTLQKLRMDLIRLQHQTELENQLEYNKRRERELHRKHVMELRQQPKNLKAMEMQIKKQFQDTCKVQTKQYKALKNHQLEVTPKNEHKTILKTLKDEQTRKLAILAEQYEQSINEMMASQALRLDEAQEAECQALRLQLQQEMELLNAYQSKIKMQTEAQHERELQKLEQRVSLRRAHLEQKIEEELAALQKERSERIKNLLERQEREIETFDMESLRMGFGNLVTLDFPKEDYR

[12] = target: SRSF protein kinase 2 (Homo sapiens) (UniProt P78362); assay: Inhibition of human recombinant SRPK2 at 15 nM related to control ULK1
[13] = target: Serine/threonine-protein kinase WNK3 (Homo sapiens) (UniProt Q9BYP7); assay: Inhibition of human recombinant Wnk3 at 40 nM in presence of ATP by radiometric assay relative to control
[14] = target: Insulin receptor (Homo sapiens) (UniProt P06213); assay: Inhibition of human recombinant INSR at 40 nM in presence of ATP by radiometric assay relative to control
[15] = target: T2, cGMP-dependent protein kinase 1 (Homo sapiens) (UniProt Q13976); assay: Inhibition of human recombinant PKG1 at 40 nM related to control ULK1
T2 sequence (whole entry): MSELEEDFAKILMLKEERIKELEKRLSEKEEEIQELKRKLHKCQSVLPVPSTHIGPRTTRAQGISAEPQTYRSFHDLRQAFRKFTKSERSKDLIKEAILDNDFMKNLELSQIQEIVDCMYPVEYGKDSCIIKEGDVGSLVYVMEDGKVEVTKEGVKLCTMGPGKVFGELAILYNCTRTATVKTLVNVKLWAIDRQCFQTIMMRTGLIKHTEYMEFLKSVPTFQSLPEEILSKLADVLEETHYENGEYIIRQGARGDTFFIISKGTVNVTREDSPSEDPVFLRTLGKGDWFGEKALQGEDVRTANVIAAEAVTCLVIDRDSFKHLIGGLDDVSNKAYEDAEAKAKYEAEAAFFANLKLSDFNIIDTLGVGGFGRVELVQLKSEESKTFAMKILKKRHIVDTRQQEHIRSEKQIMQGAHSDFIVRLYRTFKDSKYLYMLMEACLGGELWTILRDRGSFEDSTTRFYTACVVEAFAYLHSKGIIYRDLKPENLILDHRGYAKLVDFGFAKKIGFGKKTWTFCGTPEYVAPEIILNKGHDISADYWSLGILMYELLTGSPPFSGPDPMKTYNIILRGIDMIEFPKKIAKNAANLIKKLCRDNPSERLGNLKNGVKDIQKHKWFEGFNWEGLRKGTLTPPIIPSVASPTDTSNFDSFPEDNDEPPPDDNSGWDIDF

[16] = target: Serine/threonine-protein kinase PLK2 (Homo sapiens) (UniProt Q9NYY3); assay: Inhibition of human recombinant PLK2 at 40 nM related to control ULK1
[17] = target: Protein kinase C delta type (Homo sapiens) (UniProt Q05655); assay: Inhibition of human recombinant PKCd at 40 nM in presence of ATP by radiometric assay relative to control

fold change (FC) [1]: 0.04
inhibition [3]: 0%
fold change (FC) [4]: 0.04
inhibition [5]: 2%
fold change (FC) [6]: 0.07
inhibition [7]: 21%
Compound: CNC(=O)c1ccccc1Oc1nc(Nc2cc(OC)c(OC)c(OC)c2)ncc1Br
inhibition [2]: 10%

inhibition [8]: 2%
fold change (FC) [9]: 0
inhibition (Homo sapiens): 82%
inhibition [10]: 0%
inhibition [11]: 1%
fold change (FC) [12]: 0
Compound: CC(C)[C@H](NC(=O)c1cc(-c2cnn3cc(-c4ccc(OCCN5CCCCC5)cc4)cnc23)cs1)C(F)(F)F

inhibition [13]: 3%
inhibition [14]: 0%
fold change (FC) [15]: 0.08
fold change (FC) [16]: 0.04
inhibition [17]: 3%
Compound: O=C(N[C@@H](C1CC1)C(F)(F)F)c1cc(-c2cnn3cc(-c4ccc(F)cc4)cnc23)cs1
